Test results published in ChEMBL document CHEMBL4765376, “Discovery of an Orally Available Diazabicyclooctane Inhibitor (ETX0282) of Class A, C, and D Serine β-Lactamases” (J Med Chem, 2020).
The source made the active and inactive calls. No cut-off for these calls is given here.

Columns and labels:
Escherichia coli [1] = assay: In vivo antibacterial activity against multidrug-resistant Escherichia coli ARC 2687 infected in CD-1 mouse model of neutropenic thigh infection assessed as colony forming unit at 600 mg/kg, sc administered at 6 hrs interval relative to pretreatment; type: functional
Summary of the method: (§1)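 Female CD-1 mice (20–22 g, 3/arm) made neutropenic with ip cyclophosphamide, 150 mg/kg on day −4 and 100 mg/kg on day −1. Each thigh received an im inoculum of 5.5 × 10^6–1.6 × 10^7 CFU from saline suspension (OD625 0.1, diluted). Dosing began 2 h post-infection, q6h. Oral agents were given in 0.5% HPMC/0.1% Tween 80; meropenem was given sc in water. Thighs were taken at 24 h, homogenized and plated on TSA (35 °C overnight) for CFU counts.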

[2] = Cmax in Sprague-Dawley rat at 11.6 mg/kg, po by LC/MS/MS analysis; type: ADME, organism-based; set-up: route oral, dose 11.6 mg/kg; settings: in vivo
Escherichia coli [3] = assay: Synergistic antibacterial activity against multidrug-resistant Escherichia coli ARC 2687 infected in CD-1 mouse model of neutropenic thigh infection assessed as reduction in colony forming unit in presence of cefpodoxime at 10 to 100 mg/kg, po administered every 6 hrs interval; type: functional, organism-based; settings: dose 10-100 mg/kg; summary of the method: as §1
Escherichia coli [4] = assay: Synergistic antibacterial activity against multidrug-resistant Escherichia coli ARC 2687 infected in CD-1 mouse model of neutropenic thigh infection assessed as reduction in colony forming unit in presence of cefpodoxime at 50 to 100 mg/kg, po administered every 6 hrs interval; type: functional; settings: dose 50-100 mg/kg; summary of the method: as §1
[5] = Oral bioavailability in Sprague-Dawley rat at 10 mg/kg by LC/MS/MS analysis; type: ADME, organism-based; settings: in vivo
Summary of the method: (§2)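 Jugular vein-cannulated male Sprague Dawley rats (180–200 g, n = 3/route). Intravenous arm: active acid at 10 mg/kg in 0.9% saline, plasma sampled 0.08–8 h. Oral arm: prodrug at a dose equivalent to 10 mg/kg acid in 25:75 PEG 400/WFI, plasma sampled 0.25–24 h. Levels by LC/MS/MS; F = (AUCpo/AUCiv) × 100.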

[6] = Toxicity in rat assessed as adverse effect at 400 to 500 mg/kg, po measured for 14 days; type: organism-based; settings: in vivo, 336 h, dose 400-500 mg/kg, time 14 day
Summary of the method: (§3)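 Fourteen-day GLP toxicology study with daily oral administration; NOAEL determined.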

[7] = Toxicity in dog assessed as adverse effect at 400 to 500 mg/kg, po measured for 14 days; type: organism-based, Canis lupus familiaris; settings: in vivo, 336 h, dose 400-500 mg/kg, time 14 day; summary of the method: as §3
[8] = Drug metabolism assessed as diamine metabolite formation
[9] = Half-life in Sprague-Dawley rat at 11.6 mg/kg, po by LC/MS/MS analysis; type: ADME, organism-based; settings: in vivo
[10] = Oral bioavailability in Sprague-Dawley rat at 11.6 mg/kg by LC/MS/MS analysis; type: ADME, organism-based; settings: in vivo; summary of the method: as §2
[11] = AUC in Sprague-Dawley rat at 11.6 mg/kg, po by LC/MS/MS analysis; type: ADME, organism-based; set-up: dose 11.6 mg/kg; settings: in vivo

SMILES | Activity (Escherichia coli [1]) [log10CFU/g] | Cmax [2] [ng/mL] | Activity (Escherichia coli [3]) | Activity (Escherichia coli [4]) [log10CFU/g] | bioavailability [5] [%] | Activity [6] | Activity [7] | Drug metabolism [8] | half-life [9] [min] | bioavailability [10] [%] | AUC [11] [ng·h/mL]
C[C@@H](O)[C@H]1C(=O)N2C(C(=O)O)=C(S[C@@H]3CN[C@H](C(=O)N(C)C)C3)[C@H](C)[C@H]12 [MEROPENEM] | -1.46 |  |  |  |  |  |  |  |  |  | 
CC1=C[C@@H](C(N)=O)N2C[C@@H]1N(O[C@H](F)C(=O)OC(C)C)C2=O |  | 5800 | Active | 1.11 | 98 | Non-Toxic | Non-Toxic | Metabolite detected | 66 | 98 | 7040
